The results in this text go back to ChEMBL document CHEMBL1938303, “Novel biologically active nitro and amino substituted benzimidazo[1,2-a]quinolines” (Bioorg Med Chem, 2011).

Usually IC50 stands for the point on the concentration scale where inhibition reaches its midpoint. The ΔTm is the shift of the melting midpoint relative to a reference.

Activity calls are given as the source filed them. No cut-off for these calls is given here.

For series [1], the system named is NCI-H460. Briefly: Antitumor activity against human H460 cells assessed as growth inhibition after 72 hrs by MTT assay. The format is functional, cell-based. In outline:
(§1)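 MCF-7, SW 620, HCT 116 and H 460 were grown as monolayers in DMEM, and MOLT-4 in suspension in RPMI, all with 10% FBS, 2 mM L-glutamine and penicillin/streptomycin at 37 °C in 5% CO2. Cells were seeded at 1×10^4 to 3×10^4 cells/mL on day 0. Compounds were added in ten-fold dilutions (10^-8 to 10^-4 M) for 72 h, then read by MTT at 570 nm. IC50 came from linear regression of percentage growth. Quadruplicate, at least two experiments.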
In general terms: Tetrazolium dyes change colour on reduction, which living cells bring about.

The test system of a further series is SW-620. As to the kind of experiment: Antitumor activity against human SW620 cells assessed as growth inhibition after 72 hrs by MTT assay. The format is functional, cell-based. In a few lines:
as §1

Series [2] has as its system HCT-116. Briefly: Antitumor activity against human HCT116 cells assessed as growth inhibition after 72 hrs by MTT assay. Type of series: functional, cell-based. In a few lines: as §1
A further series deals with MCF7. Briefly: Antitumor activity against human MCF7 cells assessed as growth inhibition after 72 hrs by MTT assay. Type of series: functional, cell-based. The following applies: MCF7, 72 h. In a few lines:
as §1

For a further series, the system named is MOLT-4. As to the kind of experiment: Antitumor activity against human MOLT4 cells assessed as growth inhibition after 72 hrs by MTT assay. Type of series: functional, cell-based. In outline:
as §1

Series [3] is described as follows: Drug uptake in human H460 cell nucleus at 100 uM after 2 hrs by fluorescence microscopy. The following applies: h460, 2 h. The format is ADME, cell-based. In outline: (§2)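 H 460 cells were grown on cover slips (100,000 cells/well) in DMEM at 37 °C for 24 h. They were then exposed to 100 µM compound for 120 min, rinsed twice with PBS, and examined immediately for intrinsic compound fluorescence under a fluorescence microscope.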

Series [4] has as its system HCT-116. Briefly: Cell cycle arrest in human HCT116 cells assessed as accumulation at S phase at 5 uM after 24 hrs by flow cytometric analysis (reference value: 39 %). The format is functional. For orientation: Flow cytometry measures light scatter and fluorescence of single cells or particles in a stream.
For series [5], the system named is NCI-H460. As to the kind of experiment: Drug uptake in human H460 cells assessed as colocalization with endoplasmic reticulum at 100 uM after 2 hrs by fluorescence microscopy. The settings on record: nci-h460, 2 h. The format is ADME, cell-based.
A short description of series [6]: Drug uptake in human H460 cell cytoplasm at 100 uM after 24 hrs by fluorescence microscopy. Type of series: ADME, cell-based. The settings on record: h460, 24 h.
Series [7] deals with HCT-116. Briefly: Cell cycle arrest in human HCT116 cells assessed as accumulation at S phase at 5 uM after 48 hrs by flow cytometric analysis (reference value: 35 %). The format is functional.
For series [8], the system named is HCT-116. Briefly: Cell cycle arrest in human HCT116 cells assessed as accumulation at Sub G0/G1 phase at 5 uM after 48 hrs by flow cytometric analysis (reference value: 1 %). The format is functional.
The subject of series [9] is HCT-116. As to the kind of experiment: Cell cycle arrest in human HCT116 cells assessed as accumulation at Sub G0/G1 phase at 5 uM after 24 hrs by flow cytometric analysis (reference value: 3 %). Type of series: functional.
The subject of series [10] is HCT-116. Briefly: Cell cycle arrest in human HCT116 cells assessed as accumulation at G2/M phase at 5 uM after 24 hrs by flow cytometric analysis (reference value: 21 %). The format is functional.
The test system of series [11] is HCT-116. Briefly: Cell cycle arrest in human HCT116 cells assessed as accumulation at G0/G1 phase at 5 uM after 48 hrs by flow cytometric analysis (reference value: 40 %). Type of series: functional.
Series [12] concerns HCT-116. As to the kind of experiment: Cell cycle arrest in human HCT116 cells assessed as accumulation at G2/M phase at 5 uM after 48 hrs by flow cytometric analysis (reference value: 25 %). Type of series: functional.
For series [13], the system named is HCT-116. Briefly: Cell cycle arrest in human HCT116 cells assessed as accumulation at G0/G1 phase at 5 uM after 24 hrs by flow cytometric analysis (reference value: 40 %). The format is functional.
Series [14] in a line: Drug uptake in human H460 cell cytoplasm at 100 uM after 2 hrs by fluorescence microscopy. The settings on record: h460, 2 h. The format is ADME, cell-based. In outline: as §2
Series [15] can be described thus: Aqueous solubility of the compound. The following applies: buffer. Type of series: physicochemical.
The test system of series [16] is Nucleic Acid. Briefly: Binding affinity to calf thymus DNA assessed as binding constant at pH 7 by fluorescence quenching assay. The format is nucleic-acid assay. The following applies: Bos taurus. In outline: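 Calf thymus DNA in sodium cacodylate buffer (I = 0.05 mol dm⁻³, pH 7.0) was sonicated and filtered, with concentration taken as phosphate. Portions of DNA were added to the buffered compound, keeping absorbance below 0.05 at the excitation wavelength and DMSO below 1%. Emission was recorded from 350 to 600 nm. Ks came from non-linear Scatchard fitting, recalculated at fixed n = 0.2.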

Series [17] deals with Nucleic Acid. As to the kind of experiment: Binding affinity to calf thymus DNA assessed as intercalation measuring viscosity index at compound to DNA molar ratio of 0.2 at pH 7 by viscometry method. The settings on record: Bos taurus. The format is nucleic-acid assay.
The test system of series [18] is Nucleic Acid. Briefly: Binding affinity to calf thymus DNA assessed as binding constant at pH 7 by UV-visible spectrophotometry. Type of series: nucleic-acid assay. The following applies: Bos taurus. In a few lines: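 Sonicated, filtered ct-DNA was quantified as phosphate. It was added in portions to the compound solution in sodium cacodylate buffer (I = 0.05 mol dm⁻³, pH 7.0), and absorbance changes were followed. Ks came from non-linear least-squares fitting to the Scatchard equation, with Ks recalculated for a fixed n of 0.2.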

In series [19] the test system is Nucleic Acid. Briefly: Binding affinity to calf thymus DNA assessed as change in melting temperature at compound to DNA molar ratio of 0.2 at pH 7 by thermal denaturation assay. Type of series: nucleic-acid assay. The following applies: Bos taurus. In a few lines: (§3)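 Absorbance of ct-DNA alone or with compound at 260 nm was recorded against temperature in sodium cacodylate buffer (I = 0.05 mol dm⁻³, pH 7.0). r = [compound]/[polynucleotide]. Ligand absorbance was subtracted and curves were normalised. Tm was the transition midpoint, taken from the first-derivative maximum or by tangent method. ΔTm = Tm(complex) − Tm(free DNA), averaged over at least two runs, ±0.5 °C.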

For series [20], the system named is Nucleic Acid. Briefly: Binding affinity to calf thymus DNA assessed as change in melting temperature at compound to DNA molar ratio of 0.3 at pH 7 by thermal denaturation assay. The format is nucleic-acid assay. The settings on record: Bos taurus. In outline:
as §3

For series [21], the system named is Nucleic Acid. As to the kind of experiment: Binding affinity to calf thymus DNA by CD-Spectroscopy. The following applies: Bos taurus. The format is nucleic-acid assay.
Series [22] has as its system Nucleic Acid. As to the kind of experiment: Binding affinity to calf thymus DNA assessed as change in melting temperature at compound to DNA molar ratio of 0.1 at pH 7 by thermal denaturation assay. Type of series: nucleic-acid assay. The settings on record: Bos taurus. In a few lines:
as §3

Take `O=[N+]([O-])c1ccc2c(ccc3nc4ccccc4n32)c1`: the IC50 amounted to 8 µM with NCI-H460 [1] (Homo sapiens, NCI-H460, 72 h); 6 µM in the series with SW-620 (Homo sapiens, SW-620, 72 h); 6 µM in the series with HCT-116 [2] (Homo sapiens, HCT-116, 72 h); 4 µM in the series with MCF7; 3 µM with MOLT-4 (Homo sapiens, MOLT-4, 72 h).
Turning to `Cl.N#Cc1cc2cc(N)ccc2n2c1nc1ccccc12`, the IC50 was 2 µM in the series on NCI-H460 [1] (Homo sapiens, NCI-H460, 72 h); 6 µM in the series with SW-620 (Homo sapiens, SW-620, 72 h); 3 µM with HCT-116 [2] (Homo sapiens, HCT-116, 72 h); 4 µM in the series on MCF7; 2 µM in the series with MOLT-4 (molt-4). The Drug uptake entry in series [3] was “Not Active”; with NCI-H460 [5], “Active”; in series [6], “Active”; in series [14], “Active”. Besides, the Activity stood at 20% in the series with HCT-116 [4]; 31% in the series on HCT-116 [7]; 4% in the series with HCT-116 [8]; 4% in the series with HCT-116 [9]; 25% in the series with HCT-116 [10]; 45% in the series with HCT-116 [11]. Also, the Activity in the series with HCT-116 [12] was found to be 24%; with HCT-116 [13], 55%.
Turning to `N#Cc1cc2cc(N)ccc2n2c1nc1ccccc12` [listing 1 of 2 here], the IC50 in the series with NCI-H460 [1] (nci-h460) is 3 µM; in the series on SW-620 (sw-620) it was 4 µM; in the series with HCT-116 [2] (hct-116), 4 µM; in the series with MOLT-4 (molt-4) it was 6 µM. Further, the Activity in the series on HCT-116 [4] came to 20%; with HCT-116 [7], 25%; in the series on HCT-116 [8], 3%; in the series with HCT-116 [9], 6%; in the series on HCT-116 [10], 18%; in the series on HCT-116 [11], 47%. In addition, the Activity was 28% in the series with HCT-116 [12] and 62% in the series with HCT-116 [13]. Moreover, the solubility result in series [15] is reported as “Insoluble”.
As for `O=[N+]([O-])c1ccc(Cl)c(/C=C/c2nc3ccccc3[nH]2)c1`, the IC50 with NCI-H460 [1] (Homo sapiens, NCI-H460, 72 h) is greater than 100 µM; in the series on SW-620 (Homo sapiens, SW-620, 72 h) it was 28 µM; with HCT-116 [2] (Homo sapiens, HCT-116, 72 h), 4 µM; in the series on MCF7, 32 µM; in the series on MOLT-4 (Homo sapiens, MOLT-4, 72 h), greater than 100 µM.
As for `CC[n+]1c(-c2ccccc2)c2cc(N)ccc2c2ccc(N)cc21`, the log Ks with Nucleic Acid [16] is 6. For the same molecule, in the series on Nucleic Acid [17], the outcome was Active.
As to `N#Cc1cc2cc(N)ccc2n2c1nc1ccccc12` [listing 2 of 2 here], the log Ks in the series with Nucleic Acid [16] amounted to 5.5; in the series with Nucleic Acid [18] it was 5.1. Also, the ΔTm is 1.9 °C in the series with Nucleic Acid [19], 0.2 °C in the series with Nucleic Acid [20] and 0.9 °C with Nucleic Acid [22]. Also, the result in the series on Nucleic Acid [21] was Active.
